Source: ChEMBL document CHEMBL5154713, “Illuminating a Dark Kinase: Structure-Guided Design, Synthesis, and Evaluation of a Potent Nek1 Inhibitor and Its Effects on the Embryonic Zebrafish Pronephros” (J Med Chem, 2022)
In brackets after ≈: the same amount, converted by molar mass.

Columns and labels:
[1] = Solubility of the compound in E3 medium with DMSO incubated for 24 hrs by DAD-HPLC based shake flask method; assay type: physicochemical
Procedure, shortened: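 Shake-flask solubility: saturated solution in E3-medium shaken 24 h at 25 °C, then HPLC-DAD at 280 nm. Concentration read by interpolation from a calibration series of 1–100 μM standards in acetonitrile, prepared from a 10 mM DMSO stock. Triplicate.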

[2] = target: Protein kinase C eta type (Homo sapiens) (UniProt P24723); assay: Inhibition of recombinant human full length PKCeta (2 to end residues) assessed as residual activity at 1 uM using ERMRPRKRQGSVRRRV as substrate incubated for 40 mins in presence of [gamma-33P]-ATP by scintillation counting method relative to control
Chain of Protein kinase C eta type (Homo sapiens) (P24723 whole entry): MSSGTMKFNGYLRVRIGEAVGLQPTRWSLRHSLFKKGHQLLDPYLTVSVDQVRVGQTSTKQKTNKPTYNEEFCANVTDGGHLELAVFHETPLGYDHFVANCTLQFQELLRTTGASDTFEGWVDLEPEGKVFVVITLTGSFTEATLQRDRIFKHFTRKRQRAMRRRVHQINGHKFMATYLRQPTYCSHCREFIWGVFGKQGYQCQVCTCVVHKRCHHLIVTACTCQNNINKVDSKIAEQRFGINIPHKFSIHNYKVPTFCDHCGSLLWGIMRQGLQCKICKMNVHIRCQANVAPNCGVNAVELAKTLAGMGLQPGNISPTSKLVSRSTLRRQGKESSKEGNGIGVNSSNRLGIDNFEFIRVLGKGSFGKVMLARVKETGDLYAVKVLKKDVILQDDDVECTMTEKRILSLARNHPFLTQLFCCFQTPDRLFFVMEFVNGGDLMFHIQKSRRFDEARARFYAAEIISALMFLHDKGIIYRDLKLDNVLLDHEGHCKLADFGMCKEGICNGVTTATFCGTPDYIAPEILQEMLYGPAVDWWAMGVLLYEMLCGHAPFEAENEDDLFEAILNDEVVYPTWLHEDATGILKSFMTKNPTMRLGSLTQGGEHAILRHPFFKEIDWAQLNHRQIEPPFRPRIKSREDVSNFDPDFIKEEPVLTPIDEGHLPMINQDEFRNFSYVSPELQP
Procedure, shortened: (§1)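 Commercial radiometric panel of 50 kinases. Each recombinant human kinase was tested at a single compound concentration of 1 μM. ATP was set within 15 μM of the apparent Km for ATP for each kinase. Residual activity is relative to control and is the mean of two independent experiments.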

[3] = target: Serine/threonine-protein kinase mTOR (Homo sapiens) (UniProt P42345); assay: Inhibition of human full length recombinant MTOR assessed as residual activity at 1 uM incubated for 40 mins in presence of [gamma 33P]-ATP by radiometric scintillation counting assay relative to control; procedure, shortened: as §1
[4] = target: Serine/threonine-protein kinase PLK3 (Homo sapiens) (UniProt Q9H4B4); assay: Inhibition of recombinant human Plk3 (19 to 301 residues) assessed as residual activity at 1 uM using casein as substrate measured after 40 mins in presence of [gamma33P]ATP by radiometric scintillation counting method relative to control; procedure, shortened: as §1
Chain of Serine/threonine-protein kinase PLK3 (Homo sapiens) (Q9H4B4 whole entry, looked up, the tested form may be a part): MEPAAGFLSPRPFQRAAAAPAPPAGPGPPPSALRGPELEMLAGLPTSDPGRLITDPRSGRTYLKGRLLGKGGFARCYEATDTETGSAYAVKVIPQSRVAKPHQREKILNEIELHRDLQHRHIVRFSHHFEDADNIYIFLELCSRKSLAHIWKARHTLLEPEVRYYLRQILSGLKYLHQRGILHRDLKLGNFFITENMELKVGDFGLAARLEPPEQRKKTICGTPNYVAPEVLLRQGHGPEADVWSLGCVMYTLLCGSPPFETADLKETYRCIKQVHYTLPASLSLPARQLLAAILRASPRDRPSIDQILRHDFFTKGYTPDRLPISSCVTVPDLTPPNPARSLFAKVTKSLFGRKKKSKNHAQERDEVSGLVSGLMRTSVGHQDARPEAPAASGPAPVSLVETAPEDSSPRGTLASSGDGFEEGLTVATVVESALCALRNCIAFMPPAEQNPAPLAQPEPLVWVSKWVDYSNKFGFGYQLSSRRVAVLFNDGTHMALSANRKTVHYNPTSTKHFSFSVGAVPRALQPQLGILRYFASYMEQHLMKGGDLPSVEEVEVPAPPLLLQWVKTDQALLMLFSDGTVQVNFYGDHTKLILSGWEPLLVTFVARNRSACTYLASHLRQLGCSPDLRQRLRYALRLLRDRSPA

[5] = target: Serine/threonine-protein kinase pim-1 (Homo sapiens) (UniProt P11309); assay: Inhibition of human full length recombinant Pim1 assessed as residual activity at 1 uM using KKRNRTLTV as substrate incubated for 40 mins in presence of [gamma 33P]-ATP by radiometric scintillation counting assay relative to control; procedure, shortened: as §1
[6] = target: Inhibitor of nuclear factor kappa-B kinase subunit alpha (Homo sapiens) (UniProt O15111); assay: Inhibition of human full length recombinant IKKalpha assessed as residual activity at 1 uM using peptide as substrate incubated for 40 mins in presence of [gamma 33P]-ATP by radiometric scintillation counting assay relative to control; procedure, shortened: as §1
[7] = target: Protein kinase C alpha type (Homo sapiens) (UniProt P17252); assay: Inhibition of recombinant human full length PKCalpha assessed as residual activity at 1 uM using histone H1 as substrate measured after 40 mins in presence of [gamma33P]ATP by radiometric scintillation counting method relative to control; procedure, shortened: as §1
[8] = target: Epidermal growth factor receptor (Homo sapiens) (UniProt P00533); assay: Inhibition of human recombinant EGFR (696 to end residues) assessed as residual activity at 1 uM using poly(Glu, Tyr) 4:1 as substrate incubated for 40 mins in presence of [gamma 33P]-ATP by radiometric scintillation counting assay relative to control; procedure, shortened: as §1
[9] = target: MAP kinase-activated protein kinase 5 (Homo sapiens) (UniProt Q8IW41); assay: Inhibition of human full length PRAK assessed as residual activity at 1 uM using KKLRRTLSVA as substrate incubated for 40 mins in presence of [gamma 33P]-ATP by radiometric scintillation counting assay relative to control; procedure, shortened: as §1
Chain of MAP kinase-activated protein kinase 5 (Homo sapiens) (Q8IW41 whole entry): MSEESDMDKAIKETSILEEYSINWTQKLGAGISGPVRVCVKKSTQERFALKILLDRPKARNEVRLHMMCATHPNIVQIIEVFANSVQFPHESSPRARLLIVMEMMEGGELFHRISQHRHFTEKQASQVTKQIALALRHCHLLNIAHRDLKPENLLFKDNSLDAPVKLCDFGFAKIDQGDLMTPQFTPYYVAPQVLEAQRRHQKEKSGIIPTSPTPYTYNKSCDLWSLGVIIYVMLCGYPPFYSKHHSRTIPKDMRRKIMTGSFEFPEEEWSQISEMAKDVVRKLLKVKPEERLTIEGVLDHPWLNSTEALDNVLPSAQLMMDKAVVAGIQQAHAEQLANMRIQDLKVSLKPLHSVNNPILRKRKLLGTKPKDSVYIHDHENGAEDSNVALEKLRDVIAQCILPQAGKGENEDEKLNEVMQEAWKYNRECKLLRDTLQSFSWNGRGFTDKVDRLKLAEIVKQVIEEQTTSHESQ

[10] = Permeability across apical to basolateral side in human Caco-2 cells at pH 6.5 to 7.4 by HPLC-MS/MS analysis; assay type: ADME, cell-based; conditions: Caco-2, pH 6.5, read-out: permeability
Procedure, shortened: (§2)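 Commercial Caco-2 assay, apical-to-basolateral direction at pH 6.5/7.4. Permeability and percent recovery taken from HPLC-MS/MS peak area response. Propranolol, labetalol, colchicine and ranitidine run in parallel as references.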

[11] = Permeability across apical to basolateral side in human Caco-2 cells assessed as drug recovery at pH 6.5 to 7.4 by HPLC-MS/MS analysis; assay type: ADME, cell-based; conditions: Caco-2, pH 6.5, read-out: Drug recovery; procedure, shortened: as §2
[12] = target: Mitogen-activated protein kinase 14 (Homo sapiens) (UniProt Q16539); assay: Inhibition of recombinant human full length SAPK2a assessed as residual activity at 1 uM using myelin basic protein as substrate measured after 40 mins in presence of [gamma33P]ATP by scintillation counting method relative to control; procedure, shortened: as §1
Chain of Mitogen-activated protein kinase 14 (Homo sapiens) (Q16539 whole entry, the tested form may be a part): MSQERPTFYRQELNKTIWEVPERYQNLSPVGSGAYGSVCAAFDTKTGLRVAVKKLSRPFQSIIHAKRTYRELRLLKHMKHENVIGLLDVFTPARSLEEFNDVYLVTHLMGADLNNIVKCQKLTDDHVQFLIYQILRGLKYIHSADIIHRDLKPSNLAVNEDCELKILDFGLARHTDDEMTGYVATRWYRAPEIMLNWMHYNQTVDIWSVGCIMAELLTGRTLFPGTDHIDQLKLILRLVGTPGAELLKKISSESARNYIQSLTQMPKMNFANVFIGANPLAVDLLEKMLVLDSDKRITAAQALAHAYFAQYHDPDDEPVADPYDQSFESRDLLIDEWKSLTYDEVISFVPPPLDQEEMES

[13] = target: Mitogen-activated protein kinase kinase kinase 5 (Homo sapiens) (UniProt Q99683); assay: Inhibition of recombinant human ASK1 (649 to 946 residues) assessed as residual activity at 1 uM using myelin basic protein as substrate measured after 40 mins in presence of [gamma33P]ATP by radiometric scintillation counting method; procedure, shortened: as §1
[14] = Toxicity in wild-type Zebrafish embryos assessed as effect on ordinary heartbeat at 0.05 to 30 uM measured upto 120 hrs; design: species or system Danio rerio; conditions: in vivo, dose 0.05-30 µM
Procedure, shortened: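 Wild-type embryos, 15 per group with intact chorions, dosed at 6 hpf with 0.05–30 μM final concentrations in E3, diluted from a DMSO stock. Survival checked every 24 h by heartbeat over 120 h, and phenotypes assessed visually. At least triplicate, 5 replicates at 30 μM.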

[15] = target: Tyrosine-protein kinase Lyn (Homo sapiens) (UniProt P07948); assay: Inhibition of recombinant human Lyn assessed as residual activity at 1 uM using poly(Glu, Tyr) 4:1 as substrate after 40 mins in presence of [gamma-33ATP] by scintillation counting based radiometry assay relative to control; procedure, shortened: as §1
Chain of Tyrosine-protein kinase Lyn (Homo sapiens) (P07948 2-512 limits assumed): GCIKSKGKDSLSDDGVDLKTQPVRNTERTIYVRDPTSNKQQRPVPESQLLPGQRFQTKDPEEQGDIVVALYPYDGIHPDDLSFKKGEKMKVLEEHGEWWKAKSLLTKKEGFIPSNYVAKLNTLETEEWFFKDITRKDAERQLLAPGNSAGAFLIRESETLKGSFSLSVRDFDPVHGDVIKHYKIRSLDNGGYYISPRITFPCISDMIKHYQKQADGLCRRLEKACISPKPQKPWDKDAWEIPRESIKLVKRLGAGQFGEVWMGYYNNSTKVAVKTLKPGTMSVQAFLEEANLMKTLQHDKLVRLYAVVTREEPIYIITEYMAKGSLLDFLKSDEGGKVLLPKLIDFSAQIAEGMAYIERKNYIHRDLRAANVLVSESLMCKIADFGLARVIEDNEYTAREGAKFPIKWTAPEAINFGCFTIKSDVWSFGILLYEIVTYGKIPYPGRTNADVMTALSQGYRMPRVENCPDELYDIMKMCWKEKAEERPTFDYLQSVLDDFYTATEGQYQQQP

[16] = target: Serine/threonine-protein kinase Nek11 (Homo sapiens) (UniProt Q8NG66); assay: Inhibition of human full length recombinant NEK11 assessed as residual activity at 1 uM using myelin basic protein as substrate incubated for 40 mins in presence of [gamma 33P]-ATP by radiometric scintillation counting assay relative to control; procedure, shortened: as §1
Chain of Serine/threonine-protein kinase Nek11 (Homo sapiens) (Q8NG66 whole entry): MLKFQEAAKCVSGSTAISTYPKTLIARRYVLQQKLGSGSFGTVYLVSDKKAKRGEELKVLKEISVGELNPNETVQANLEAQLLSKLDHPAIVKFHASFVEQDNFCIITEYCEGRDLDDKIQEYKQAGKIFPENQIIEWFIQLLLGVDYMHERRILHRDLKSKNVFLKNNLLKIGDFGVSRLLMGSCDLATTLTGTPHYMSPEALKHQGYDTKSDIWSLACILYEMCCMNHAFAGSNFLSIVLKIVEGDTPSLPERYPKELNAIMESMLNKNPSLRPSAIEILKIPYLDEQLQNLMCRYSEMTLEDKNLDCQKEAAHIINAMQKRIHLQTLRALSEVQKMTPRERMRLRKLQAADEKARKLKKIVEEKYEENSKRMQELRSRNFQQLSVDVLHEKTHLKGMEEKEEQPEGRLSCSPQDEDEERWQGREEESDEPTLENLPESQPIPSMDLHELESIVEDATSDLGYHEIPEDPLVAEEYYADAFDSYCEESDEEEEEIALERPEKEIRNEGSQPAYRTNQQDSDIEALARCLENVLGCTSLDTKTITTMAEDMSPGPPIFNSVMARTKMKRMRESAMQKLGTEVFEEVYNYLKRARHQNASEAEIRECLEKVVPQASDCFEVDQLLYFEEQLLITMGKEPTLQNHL

[17] = target: Serine/threonine-protein kinase Nek7 (Homo sapiens) (UniProt Q8TDX7); assay: Inhibition of recombinant human NEK7 (2 to end residues) assessed as residual activity at 1 uM using FLAKSFGSPNRAYKK as substrate measured after 40 mins in presence of [gamma33P]ATP by radiometric scintillation counting method relative to control; procedure, shortened: as §1
Chain of Serine/threonine-protein kinase Nek7 (Homo sapiens) (Q8TDX7 whole entry, looked up): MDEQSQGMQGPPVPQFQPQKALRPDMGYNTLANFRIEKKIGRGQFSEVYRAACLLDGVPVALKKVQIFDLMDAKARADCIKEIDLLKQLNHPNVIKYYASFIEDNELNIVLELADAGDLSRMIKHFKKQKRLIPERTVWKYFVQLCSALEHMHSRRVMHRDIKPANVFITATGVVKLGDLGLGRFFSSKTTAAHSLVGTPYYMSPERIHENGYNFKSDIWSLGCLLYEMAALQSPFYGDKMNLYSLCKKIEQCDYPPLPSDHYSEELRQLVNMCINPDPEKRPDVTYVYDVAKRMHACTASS

[18] = target: Interleukin-1 receptor-associated kinase 4 (Homo sapiens) (UniProt Q9NWZ3); assay: Inhibition of human full length IRAK4 assessed as residual activity at 1 uM using myelin basic protein as substrate incubated for 40 mins in presence of [gamma 33P]-ATP by radiometric scintillation counting assay relative to control; procedure, shortened: as §1
Chain of Interleukin-1 receptor-associated kinase 4 (Homo sapiens) (Q9NWZ3 whole entry): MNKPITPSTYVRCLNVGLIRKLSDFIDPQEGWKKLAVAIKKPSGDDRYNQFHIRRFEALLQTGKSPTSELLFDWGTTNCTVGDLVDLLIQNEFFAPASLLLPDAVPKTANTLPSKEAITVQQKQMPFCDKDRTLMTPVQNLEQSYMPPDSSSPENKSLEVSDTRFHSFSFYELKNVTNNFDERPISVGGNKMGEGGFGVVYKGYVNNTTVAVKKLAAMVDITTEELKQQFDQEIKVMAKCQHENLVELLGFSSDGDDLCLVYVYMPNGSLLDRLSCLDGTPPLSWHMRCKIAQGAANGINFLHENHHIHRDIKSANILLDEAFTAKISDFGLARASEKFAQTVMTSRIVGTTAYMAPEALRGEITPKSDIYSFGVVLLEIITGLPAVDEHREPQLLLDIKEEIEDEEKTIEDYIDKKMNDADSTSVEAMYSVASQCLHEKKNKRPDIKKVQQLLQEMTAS

[19] = Toxicity in wild-type Zebrafish embryos assessed as lethality at 30 uM measured after 72 hrs; design: species or system Danio rerio; conditions: in vivo
Procedure, shortened: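 Wild-type zebrafish embryos with intact chorions were selected at 4 hpf, 15 per group, in E3 medium. At 6 hpf a 10× dilution of a DMSO stock was added to give final concentrations of 0.05–30 μM. Survival was scored every 24 h by heartbeat over 120 h. The 30 μM group was run in 5 replicates and the others at least in triplicate.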

With `O=S(=O)(N[C@@H](CO)Cc1c[nH]c2ccccc12)c1ccc(-c2ccnc3[nH]ccc23)cc1` the solubility at 24 h [1] was 13.9 µg/mL (≈ 31.1 µM), the Activity [2] was > 75% and the Activity [3] was > 75%. For the same compound, the Activity [4] was > 75%, the Activity [5] was > 75% and the Activity [6] was < 75%. The Activity [7] was > 75%, the Activity [8] was > 75% and the Activity [9] was > 75%. The Papp A→B [10] was 3.4 ×10⁻⁶ cm/s, the recovery [11] was 45% and the Activity [12] was > 75%. For the same compound, the Activity [13] was > 75%, the Activity [14] was “Non-Toxic” and the Activity [15] was > 75%. The Activity [16] was > 75%, the Activity [17] was > 75% and the Activity [18] was > 75%. The Activity [19] was “Toxic”.
